Active and inactive are the calls of the source. The rule behind the calls is not given here.
Key:
[1] = target: Angiotensin-converting enzyme (Homo sapiens) (UniProt P12821); test: Inhibition of ACE (unknown origin) at 1 uM using synthetic peptide hippuryl-histidyl-leucine substrate by high-throughput colorimetric screening method
Summary of the method: (§1)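 ACE activity was followed by the release of hippuric acid from the substrate hippuryl-histidyl-leucine. The released hippuric acid was converted to a yellow product with pyridine and benzene sulfonyl chloride, and the colour was read colorimetrically as absorbance. Each condition was run in triplicate and averaged, with lisinopril as the reference standard.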

[2] = target: Angiotensin-converting enzyme (Homo sapiens) (UniProt P12821); test: Inhibition of ACE (unknown origin) at 1 uM using synthetic peptide hippuryl-histidyl-leucine substrate by high-throughput colorimetric screening method relative to lisinopril
[3] = target: Angiotensin-converting enzyme (Homo sapiens) (UniProt P12821); test: Inhibition of ACE (unknown origin) at 0.5 uM to 10 uM uM using synthetic peptide hippuryl-histidyl-leucine substrate by high-throughput colorimetric screening method; summary of the method: as §1

Chain of Angiotensin-converting enzyme (Homo sapiens) (P12821 whole entry): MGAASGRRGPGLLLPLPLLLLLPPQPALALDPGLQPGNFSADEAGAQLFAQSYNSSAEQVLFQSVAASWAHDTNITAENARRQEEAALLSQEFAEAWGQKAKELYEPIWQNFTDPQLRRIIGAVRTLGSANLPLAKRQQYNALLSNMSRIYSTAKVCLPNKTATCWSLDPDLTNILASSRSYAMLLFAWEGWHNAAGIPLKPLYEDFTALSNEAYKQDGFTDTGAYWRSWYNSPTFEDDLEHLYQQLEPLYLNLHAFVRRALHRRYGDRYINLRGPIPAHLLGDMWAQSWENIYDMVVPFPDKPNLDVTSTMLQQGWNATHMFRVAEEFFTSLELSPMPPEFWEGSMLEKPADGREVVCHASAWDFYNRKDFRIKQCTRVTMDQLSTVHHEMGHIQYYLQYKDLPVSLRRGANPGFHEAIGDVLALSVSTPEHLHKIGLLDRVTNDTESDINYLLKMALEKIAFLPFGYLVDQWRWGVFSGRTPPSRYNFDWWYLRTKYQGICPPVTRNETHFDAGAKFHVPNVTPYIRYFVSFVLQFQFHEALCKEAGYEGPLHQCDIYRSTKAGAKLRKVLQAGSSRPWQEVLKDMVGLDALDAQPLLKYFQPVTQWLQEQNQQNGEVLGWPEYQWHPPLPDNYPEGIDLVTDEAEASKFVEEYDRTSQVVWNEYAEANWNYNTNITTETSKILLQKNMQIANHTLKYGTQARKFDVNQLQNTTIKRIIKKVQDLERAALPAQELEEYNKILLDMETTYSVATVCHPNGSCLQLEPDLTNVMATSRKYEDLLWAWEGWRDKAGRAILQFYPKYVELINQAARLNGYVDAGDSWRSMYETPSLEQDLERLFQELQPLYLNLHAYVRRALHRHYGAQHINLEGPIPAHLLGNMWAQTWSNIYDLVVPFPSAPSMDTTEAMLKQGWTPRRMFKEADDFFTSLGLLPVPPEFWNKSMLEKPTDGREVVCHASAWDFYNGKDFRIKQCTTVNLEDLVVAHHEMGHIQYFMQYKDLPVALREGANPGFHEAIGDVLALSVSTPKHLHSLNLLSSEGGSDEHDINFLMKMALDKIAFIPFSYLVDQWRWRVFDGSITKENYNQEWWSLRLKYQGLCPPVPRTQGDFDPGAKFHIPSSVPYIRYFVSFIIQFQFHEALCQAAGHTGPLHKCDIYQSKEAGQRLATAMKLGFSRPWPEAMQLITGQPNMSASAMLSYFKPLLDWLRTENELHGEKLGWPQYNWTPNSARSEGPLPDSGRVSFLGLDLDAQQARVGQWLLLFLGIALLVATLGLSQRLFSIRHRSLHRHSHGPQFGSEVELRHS

Compound	inhibition [1] [%]	inhibition [2] [%]	inhibition [3]
O=c1c2ccccc2nc(-c2ccc([N+](=O)[O-])cc2)n1CC(O)COc1cccc2[nH]c3ccccc3c12 (stereo not drawn)	17	–	–
O=c1c2ccccc2nc(-c2ccc(Cl)cc2Cl)n1CC(O)COc1cccc2[nH]c3ccccc3c12 (stereo not drawn)	17	–	–
Cc1nc2ccccc2c(=O)n1CC(O)COc1cccc2[nH]c3ccccc3c12 (stereo not drawn)	17	–	–
O=c1c2ccccc2nc(-c2ccccc2)n1CC(O)COc1cccc2[nH]c3ccccc3c12 (stereo not drawn)	> 75	100	Active
O=c1c2ccccc2nc(C(F)(F)F)n1CC(O)COc1cccc2[nH]c3ccccc3c12 (stereo not drawn)	> 75	82.9	Active

Further lines, results first:

inhibition [1] [%]	inhibition [2] [%]	inhibition [3]	Compound
> 75	100	Active	Cc1ccc(-c2nc3ccccc3c(=O)n2CC(O)COc2cccc3[nH]c4ccccc4c23)cc1 (stereo not drawn)
17	–	–	O=c1c2ccccc2nc(-c2ccc(F)cc2)n1CC(O)COc1cccc2[nH]c3ccccc3c12 (stereo not drawn)

— ChEMBL document CHEMBL3414498, “Design and synthesis of 3-(3-((9H-carbazol-4-yl)oxy)-2-hydroxypropyl)-2-phenylquinazolin-4(3H)-one derivatives to induce ACE inhibitory activity” (Eur J Med Chem, 2015)
